From ChEMBL document CHEMBL1130247, “Antirhino/enteroviral vinylacetylene benzimidazoles: a study of their activity and oral plasma levels in mice” (J Med Chem, 1997) come the findings set out here.

A short description of data set [1]: Oral plasma concentration in mice at 100 mg/kg dosage within 4-hr time frame. Format: ADME, organism-based. On the set-up: route oral, dose 100 mg/kg. As to conditions: mouse.
The nature of data set [2]: Oral bioavailability in monkey. Format: ADME, organism-based. As to conditions: primates, in vivo.
A further data set has as its system rhinovirus B14. Kind of data set: Antiviral activity against human rhinovirus 14 using plaque reduction assay in HeLa cell lines. Format: functional, organism-based, human rhinovirus type 14. As to conditions: Rhinovirus B. Background: Plaques are areas of infected cells; plaque reduction assays count them against a control.
For data set [3], the system named is Coxsackievirus. Kind of data set: Antiviral activity against coxsackie virus A21. The class given is functional, organism-based. An outline of the steps:
(§1)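 HeLa monolayers in MEM with 5% FBS and 10 mM MgSO4, infected with virus for 1–2 h at room temperature. Overlay of 1.5% agarose mixed 1:1 with 2× MEM (2% FBS) holding graded compound concentrations, diluted in DMSO from a 20 mg/mL stock. Incubated at 37 °C until DMSO-control plaques reached optimal size. Formalin-fixed, crystal violet-stained, plaques counted in duplicate wells. IC50 by Reed–Muench.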

The subject of a further data set is Enterovirus C. Put plainly: Antiviral activity against poliovirus 1. The class given is functional, organism-based. Summed up:
as §1

The nature of data set [4]: Antiviral activity against human rhinovirus 14 (HRV-14) using CPE/XTT assay in human tumor cell lines. The class given is organism-based, human rhinovirus type 14. The following applies: read-out: TC50 (the source's name). Summed up:
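Cytopathic-effect assay run by an earlier published method, except that surviving host cells were quantified with XTT substrate instead of crystal violet staining.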

Data set [5] concerns Human rhinovirus sp. Kind of data set: Antiviral activity against human rhinovirus 16. Format: functional, organism-based.
For data set [6], the system named is Human rhinovirus sp. Kind of data set: Antiviral activity against human rhinovirus 2. Format: functional, organism-based.
In data set [7] the test system is Human rhinovirus sp. Kind of data set: Antiviral activity against human rhinovirus 1A. The class given is functional, organism-based.
The test system of data set [8] is Coxsackievirus. Put plainly: Antiviral activity against coxsackie virus B3. The class given is functional, organism-based. An outline of the steps:
as §1

Data set [9] concerns Coxsackievirus. Put plainly: Antiviral activity against coxsackie virus A21M. Format: functional, organism-based.
Another data set relates to HeLa. Kind of data set: Antiviral activity against poliovirus 1 using PV-1 plaque reduction assay in HeLa cell lines. The following applies: Homo sapiens. The class given is functional, cell-based. An outline of the steps: as §1

In brackets after ≈: the same amount, converted by molar mass.

Broadly, the Cmax is the maximum level reached in the sampled fluid or tissue. For `C/C=C(\c1ccccc1)c1ccc2nc(N)n(S(=O)(=O)C(C)C)c2c1`, the Cmax in [1] was determined as 5100 ng/mL.

Usually bioavailability stands for dose-corrected exposure relative to a reference, in per cent. As usually defined, the IC50 is the concentration at which inhibition is half-maximal. Consider `C#C/C=C(\c1ccc(F)cc1)c1ccc2nc(N)n(S(=O)(=O)C(C)C)c2c1`, for which the bioavailability in [2] stood at 23%. For the same compound, the IC50 with rhinovirus B14 was 0.13 µg/mL (≈ 0.339 µM); with Coxsackievirus [3], 0.1 µg/mL (≈ 0.261 µM); in the data set on Enterovirus C, 0.067 µg/mL (≈ 0.175 µM); in the data set with Human rhinovirus sp. [5], 0.098 µg/mL (≈ 0.256 µM); with Human rhinovirus sp. [6] it was 0.091 µg/mL (≈ 0.237 µM); in the data set with Human rhinovirus sp. [7] it was 0.078 µg/mL (≈ 0.203 µM). The IC50 with Coxsackievirus [8] is 0.095 µg/mL (≈ 0.248 µM); in the data set with Coxsackievirus [9], 0.062 µg/mL (≈ 0.162 µM). The compound further yielded a Cmax in [1] of 9200 ng/mL. In data set [4], the CC50 was determined as 5.8 µg/mL (≈ 15.1 µM).

On to `C#C/C=C(\c1ccc(OC)c(F)c1)c1ccc2nc(N)n(S(=O)(=O)C(C)C)c2c1`, for which the half-maximal inhibitory concentration (IC50) in the data set with rhinovirus B14 is 0.061 µg/mL (≈ 0.148 µM); in the data set with Coxsackievirus [3], 0.032 µg/mL (≈ 0.0774 µM); with Enterovirus C it was 0.016 µg/mL (≈ 0.0387 µM); in the data set with Human rhinovirus sp. [5], 0.06 µg/mL (≈ 0.145 µM); in the data set on Human rhinovirus sp. [6], 0.054 µg/mL (≈ 0.131 µM); with Human rhinovirus sp. [7], 0.049 µg/mL (≈ 0.119 µM). The IC50 in the data set with Coxsackievirus [8] turned out to be 0.035 µg/mL (≈ 0.0846 µM); in the data set with Coxsackievirus [9] (Coxsackievirus, read-out: IC50), 0.029 µg/mL (≈ 0.0701 µM). This compound also displayed a Cmax in [1] of 9200 ng/mL. Further, in data set [4], the CC50 amounted to 5.5 µg/mL (≈ 13.3 µM).

The compound `C#C/C=C(\c1cccc(C(F)(F)F)c1)c1ccc2nc(N)n(S(=O)(=O)C(C)C)c2c1` showed a concentration for half-maximal inhibition (IC50) with rhinovirus B14 of 0.4 µg/mL (≈ 0.923 µM). In [1], this compound came in with a peak concentration (Cmax) of 4900 ng/mL. The CC50 in data set [4] is more than 100 µg/mL.

Regarding `C#C/C=C(\c1ccc(F)c(F)c1)c1ccc2nc(N)n(S(=O)(=O)C(C)C)c2c1`, the IC50 in the data set on rhinovirus B14 was found to be 0.19 µg/mL (≈ 0.473 µM); in the data set with Coxsackievirus [3] it was 0.247 µg/mL (≈ 0.615 µM); in the data set with Enterovirus C it was 0.082 µg/mL (≈ 0.204 µM); in the data set on Human rhinovirus sp. [5] it was 0.55 µg/mL (≈ 1.37 µM); in the data set on Human rhinovirus sp. [6] it was 0.23 µg/mL (≈ 0.573 µM); with Human rhinovirus sp. [7] it was 0.12 µg/mL (≈ 0.299 µM). The IC50 was determined as 0.1 µg/mL (≈ 0.249 µM) in the data set with Coxsackievirus [8] and 0.22 µg/mL (≈ 0.548 µM) in the data set on Coxsackievirus [9] (Coxsackievirus, read-out: IC50). Further, the Cmax in [1] came to 2900 ng/mL. Besides, in [4], the CC50 worked out at 19 µg/mL (≈ 47.3 µM).

As for `C#C/C=C(\c1cc(F)cc(F)c1)c1ccc2nc(N)n(S(=O)(=O)C(C)C)c2c1`, the IC50 was found to be 0.17 µg/mL (≈ 0.423 µM) with rhinovirus B14; 0.19 µg/mL (≈ 0.473 µM) in the data set on Coxsackievirus [3]; 0.12 µg/mL (≈ 0.299 µM) in the data set with Enterovirus C; 0.26 µg/mL (≈ 0.648 µM) in the data set with Human rhinovirus sp. [5]; 0.18 µg/mL (≈ 0.448 µM) in the data set with Human rhinovirus sp. [6]; 0.12 µg/mL (≈ 0.299 µM) with Human rhinovirus sp. [7]. In addition, the IC50 is 0.14 µg/mL (≈ 0.349 µM) in the data set with Coxsackievirus [8] and 0.23 µg/mL (≈ 0.573 µM) in the data set with Coxsackievirus [9] (Coxsackievirus, read-out: IC50). In [1], this compound displayed a Cmax of 18000 ng/mL. The CC50 in [4] was determined as 32 µg/mL (≈ 79.7 µM).

As to `C#C/C=C(\c1ccc(OC(F)(F)F)cc1)c1ccc2nc(N)n(S(=O)(=O)C(C)C)c2c1`, the IC50 with rhinovirus B14 came out at 0.55 µg/mL (≈ 1.22 µM); in the data set with Coxsackievirus [3], 0.22 µg/mL (≈ 0.489 µM); in the data set with Enterovirus C, 0.27 µg/mL (≈ 0.601 µM); in the data set on Human rhinovirus sp. [5] it was 0.22 µg/mL (≈ 0.489 µM); in the data set with Human rhinovirus sp. [6], 0.35 µg/mL (≈ 0.779 µM); in the data set on Human rhinovirus sp. [7], 0.26 µg/mL (≈ 0.578 µM). Further, the IC50 in the data set with Coxsackievirus [8] worked out at 0.7 µg/mL (≈ 1.56 µM); with Coxsackievirus [9] (Coxsackievirus, read-out: IC50), 0.5 µg/mL (≈ 1.11 µM). The compound further had a peak concentration (Cmax) in data set [1] of 2000 ng/mL. In addition, the CC50 in data set [4] was 18 µg/mL (≈ 40 µM).

As for `CC#C/C=C(\c1cccc(F)c1)c1ccc2nc(N)n(S(=O)(=O)C(C)C)c2c1`, the IC50 worked out at 0.26 µg/mL (≈ 0.654 µM) in the data set with rhinovirus B14; 0.33 µg/mL (≈ 0.83 µM) in the data set with Coxsackievirus [3]; 0.12 µg/mL (≈ 0.302 µM) with Enterovirus C; 0.09 µg/mL (≈ 0.226 µM) in the data set on Human rhinovirus sp. [5]; 0.28 µg/mL (≈ 0.704 µM) with Human rhinovirus sp. [6]; 0.14 µg/mL (≈ 0.352 µM) in the data set on Human rhinovirus sp. [7]. Moreover, the IC50 with Coxsackievirus [8] worked out at 0.19 µg/mL (≈ 0.478 µM); in the data set on Coxsackievirus [9] (Coxsackievirus, read-out: IC50), 0.36 µg/mL (≈ 0.906 µM). Also, in data set [1], the concentration peaked (Cmax) at 640 ng/mL. For the same compound, in data set [4], the CC50 was 3.1 µg/mL (≈ 7.8 µM).

In the case of `CC(C)S(=O)(=O)n1c(N)nc2ccc(C(=O)c3cccc(F)c3)cc21`, in the data set on rhinovirus B14, the IC50 worked out at 2.1 µg/mL (≈ 5.81 µM). Also, in data set [4], the CC50 is 15.9 µg/mL (≈ 44 µM).

For `C#C/C=C(\c1ccccc1)c1cc2c(cc1F)nc(N)n2S(=O)(=O)C(C)C`, the bioavailability in data set [2] amounted to 46%. Also, in data set [1], the Cmax was found to be 16000 ng/mL. Also, the CC50 in [4] was determined as 13 µg/mL (≈ 33.9 µM). It took 1.5 µg/mL (≈ 3.91 µM) to reach half-maximal inhibition in the data set on HeLa (IC50).

Consider `C#C/C=C(\c1ccc(C)cc1)c1ccc2nc(N)n(S(=O)(=O)C(C)C)c2c1`, for which the IC50 in the data set on rhinovirus B14 is 0.075 µg/mL (≈ 0.198 µM). The Cmax in data set [1] worked out at 610 ng/mL. Moreover, in data set [4], the CC50 was determined as 5.7 µg/mL (≈ 15 µM).
